Source: ChEMBL document CHEMBL1177647, “Synthesis and characterization of novel phenylindoles as potential probes for imaging of β-amyloid plaques in the brain” (Bioorg Med Chem, 2010)

What was measured:
Assay type in all cases: ADME, organism-based
Kidney [1] = test: Biodistribution in ddY mouse kidney at 0.2 to 0.4 uCi, iv after 60 mins; details: in vivo, 1 h
Summary of the method: (§1)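 Radiotracer (0.2–0.4 μCi) given as a single tail-vein injection of 100 μL saline containing 10 μL ethanol to normal ddY mice (5 weeks old, 25–30 g). Mice were sacrificed at set times after injection. Organs were excised and weighed, and radioactivity was counted in an automatic gamma counter.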

Stomach [2] = test: Biodistribution in ddY mouse stomach at 0.2 to 0.4 uCi, iv after 60 mins measured per gram of organ; details: in vivo, 1 h; summary of the method: as §1
Heart [3] = test: Biodistribution in ddY mouse heart at 0.2 to 0.4 uCi, iv after 10 mins; details: in vivo; summary of the method: as §1
Pancreas [4] = test: Biodistribution in ddY mouse pancreas at 0.2 to 0.4 uCi, iv after 60 mins; details: in vivo, 1 h; summary of the method: as §1
Kidney [5] = test: Biodistribution in ddY mouse kidney at 0.2 to 0.4 uCi, iv after 30 mins; details: in vivo, 0.5 h; summary of the method: as §1
Blood [6] = test: Biodistribution in ddY mouse blood at 0.2 to 0.4 uCi, iv after 60 mins; details: in vivo, 1 h; summary of the method: as §1
Intestine [7] = test: Biodistribution in ddY mouse intestine at 0.2 to 0.4 uCi, iv after 2 mins; details: in vivo; summary of the method: as §1
Brain [8] = test: Biodistribution in ddY mouse brain at 0.2 to 0.4 uCi, iv after 60 mins; details: in vivo, 1 h; summary of the method: as §1
Spleen [9] = test: Biodistribution in ddY mouse spleen at 0.2 to 0.4 uCi, iv after 60 mins; details: in vivo, 1 h; summary of the method: as §1
Blood [10] = test: Biodistribution in ddY mouse blood at 0.2 to 0.4 uCi, iv after 10 mins; details: in vivo; summary of the method: as §1
Brain [11] = test: Biodistribution in ddY mouse brain at 0.2 to 0.4 uCi, iv after 2 mins; details: in vivo; summary of the method: as §1
Pancreas [12] = test: Biodistribution in ddY mouse pancreas at 0.2 to 0.4 uCi, iv after 30 mins; details: in vivo, 0.5 h; summary of the method: as §1
Liver [13] = test: Biodistribution in ddY mouse liver at 0.2 to 0.4 uCi, iv after 30 mins; details: in vivo, 0.5 h; summary of the method: as §1
Stomach [14] = test: Biodistribution in ddY mouse stomach at 0.2 to 0.4 uCi, iv after 10 mins measured per gram of organ; details: in vivo; summary of the method: as §1
Heart [15] = test: Biodistribution in ddY mouse heart at 0.2 to 0.4 uCi, iv after 2 mins; details: in vivo; summary of the method: as §1
Heart [16] = test: Biodistribution in ddY mouse heart at 0.2 to 0.4 uCi, iv after 30 mins; details: in vivo, 0.5 h; summary of the method: as §1
Brain [17] = test: Biodistribution in ddY mouse brain at 0.2 to 0.4 uCi, iv after 30 mins; details: in vivo, 0.5 h; summary of the method: as §1
Kidney [18] = test: Biodistribution in ddY mouse kidney at 0.2 to 0.4 uCi, iv after 2 mins; details: in vivo; summary of the method: as §1
Spleen [19] = test: Biodistribution in ddY mouse spleen at 0.2 to 0.4 uCi, iv after 10 mins; details: in vivo; summary of the method: as §1
Pancreas [20] = test: Biodistribution in ddY mouse pancreas at 0.2 to 0.4 uCi, iv after 2 mins; details: in vivo; summary of the method: as §1
Liver [21] = test: Biodistribution in ddY mouse liver at 0.2 to 0.4 uCi, iv after 2 mins; details: in vivo; summary of the method: as §1
Liver [22] = test: Biodistribution in ddY mouse liver at 0.2 to 0.4 uCi, iv after 60 mins; details: in vivo, 1 h; summary of the method: as §1
Pancreas [23] = test: Biodistribution in ddY mouse pancreas at 0.2 to 0.4 uCi, iv after 10 mins; details: in vivo; summary of the method: as §1
Intestine [24] = test: Biodistribution in ddY mouse intestine at 0.2 to 0.4 uCi, iv after 60 mins; details: in vivo, 1 h; summary of the method: as §1
Intestine [25] = test: Biodistribution in ddY mouse intestine at 0.2 to 0.4 uCi, iv after 10 mins; details: in vivo; summary of the method: as §1
Spleen [26] = test: Biodistribution in ddY mouse spleen at 0.2 to 0.4 uCi, iv after 2 mins; details: in vivo; summary of the method: as §1
Kidney [27] = test: Biodistribution in ddY mouse kidney at 0.2 to 0.4 uCi, iv after 10 mins; details: in vivo; summary of the method: as §1
Stomach [28] = test: Biodistribution in ddY mouse stomach at 0.2 to 0.4 uCi, iv after 2 mins measured per gram of organ; details: in vivo; summary of the method: as §1
Heart [29] = test: Biodistribution in ddY mouse heart at 0.2 to 0.4 uCi, iv after 60 mins; details: in vivo, 1 h; summary of the method: as §1
Blood [30] = test: Biodistribution in ddY mouse blood at 0.2 to 0.4 uCi, iv after 30 mins; details: in vivo, 0.5 h; summary of the method: as §1
Brain [31] = test: Biodistribution in ddY mouse brain at 0.2 to 0.4 uCi, iv after 10 mins; details: in vivo; summary of the method: as §1
Stomach [32] = test: Biodistribution in ddY mouse stomach at 0.2 to 0.4 uCi, iv after 30 mins measured per gram of organ; details: in vivo, 0.5 h; summary of the method: as §1
Intestine [33] = test: Biodistribution in ddY mouse intestine at 0.2 to 0.4 uCi, iv after 30 mins; details: in vivo, 0.5 h; summary of the method: as §1
Spleen [34] = test: Biodistribution in ddY mouse spleen at 0.2 to 0.4 uCi, iv after 30 mins; details: in vivo, 0.5 h; summary of the method: as §1
Liver [35] = test: Biodistribution in ddY mouse liver at 0.2 to 0.4 uCi, iv after 10 mins; details: in vivo; summary of the method: as §1
Blood [36] = test: Biodistribution in ddY mouse blood at 0.2 to 0.4 uCi, iv after 2 mins; details: in vivo; summary of the method: as §1

Row | Compound | Drug uptake (Kidney [1]) [% ID/g] | Drug uptake (Stomach [2]) [%ID] | Drug uptake (Heart [3]) [% ID/g] | Drug uptake (Pancreas [4]) [% ID/g] | Drug uptake (Kidney [5]) [% ID/g] | Drug uptake (Blood [6]) [% ID/g] | Drug uptake (Intestine [7]) [% ID/g] | Drug uptake (Brain [8]) [% ID/g] | Drug uptake (Spleen [9]) [% ID/g] | Drug uptake (Blood [10]) [% ID/g] | Drug uptake (Brain [11]) [% ID/g] | Drug uptake (Pancreas [12]) [% ID/g] | Drug uptake (Liver [13]) [% ID/g] | Drug uptake (Stomach [14]) [%ID] | Drug uptake (Heart [15]) [% ID/g] | Drug uptake (Heart [16]) [% ID/g] | Drug uptake (Brain [17]) [% ID/g] | Drug uptake (Kidney [18]) [% ID/g] | Drug uptake (Spleen [19]) [% ID/g] | Drug uptake (Pancreas [20]) [% ID/g] | other results
1 | COc1ccc(-c2cc3cc([125I])ccc3[nH]2)cc1 | 2.05 | 3.06 | 2.97 | 1.29 | 2.89 | 0.74 | 1.9 | 1.16 | 2.02 | 1.97 | 2.11 | 1.95 | 10.38 | 1.38 | 7.72 | 1.47 | 1.36 | 8.76 | 3.43 | 4.54 | Drug uptake (Liver [21]): 17.81 % ID/g; Drug uptake (Liver [22]): 8.22 % ID/g; Drug uptake (Pancreas [23]): 3.94 % ID/g; Drug uptake (Intestine [24]): 20.35 % ID/g; Drug uptake (Intestine [25]): 6.85 % ID/g; Drug uptake (Spleen [26]): 4.22 % ID/g; Drug uptake (Kidney [27]): 4.96 % ID/g; Drug uptake (Stomach [28]): 0.72 %ID; Drug uptake (Heart [29]): 1.06 % ID/g; Drug uptake (Blood [30]): 1.38 % ID/g; Drug uptake (Brain [31]): 2.07 % ID/g; Drug uptake (Stomach [32]): 2.67 %ID; Drug uptake (Intestine [33]): 12.32 % ID/g; Drug uptake (Spleen [34]): 2.96 % ID/g; Drug uptake (Liver [35]): 13.96 % ID/g; Drug uptake (Blood [36]): 3.59 % ID/g
2 | OCCOc1ccc(-c2cc3cc([125I])ccc3[nH]2)cc1 | 2.76 | 1.62 | 5.84 | 2.22 | 6.77 | 0.8 | 1.97 | 1.82 | 2.39 | 1.6 | 2.13 | 3.57 | 13.42 | 1.97 | 12.91 | 2.97 | 1.93 | 11.93 | 7.09 | 5.55 | Drug uptake (Liver [21]): 17.69 % ID/g; Drug uptake (Liver [22]): 8.17 % ID/g; Drug uptake (Pancreas [23]): 5.59 % ID/g; Drug uptake (Intestine [24]): 18.98 % ID/g; Drug uptake (Intestine [25]): 5.76 % ID/g; Drug uptake (Spleen [26]): 7.56 % ID/g; Drug uptake (Kidney [27]): 9.35 % ID/g; Drug uptake (Stomach [28]): 0.97 %ID; Drug uptake (Heart [29]): 1.36 % ID/g; Drug uptake (Blood [30]): 1.26 % ID/g; Drug uptake (Brain [31]): 2.62 % ID/g; Drug uptake (Stomach [32]): 2.11 %ID; Drug uptake (Intestine [33]): 11.32 % ID/g; Drug uptake (Spleen [34]): 4.75 % ID/g; Drug uptake (Liver [35]): 16.77 % ID/g; Drug uptake (Blood [36]): 4.07 % ID/g
